Measured values: ChEMBL document CHEMBL4808163, “Benzothiazolyl and Benzoxazolyl Hydrazones Function as Zinc Metallochaperones to Reactivate Mutant p53” (J Med Chem, 2021)
Active and inactive are the calls of the source. The rule behind the calls is not given here.

Key:
[1] = Binding affinity to Zn(II)+ incubated for 60 mins using RhodZin-3 by fuorescence assay
[2] = Induction of Zinc-dependent p53 R175H mutant refolding by assessing wild type conformation
In short: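 Cells grown on coverslips and treated, fixed in 4% paraformaldehyde 10 min, permeabilized in 0.5% Triton X-100 5 min. Stained overnight with conformation-specific antibodies PAB1620 (1:50, wild-type fold) and PAB240 (1:400, misfolded/unfolded), then goat anti-mouse IgG secondary for 40 min.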

[3] = Binding affinity to Zn(II)+ incubated for 60 mins using FluoZin-3 by fuorescence assay
[4] = tested on: NCI-H1299; test: Induction of ROS production in human H1299 cells at 0.75 uM incubated for 24 hrs by CellRox green based fluorescence flow cytometry relative to ZMC1; type: functional
[5] = molecular target: Mu-type opioid receptor (Homo sapiens, UniProt P35372); test: Displacement of [3H]DAMGO from human recombinant mu receptor at 10 uM after 120 mins by scintillation counting analysis relative to control; details: probe [3H]DAMGO
[6] = molecular target: Sodium-dependent noradrenaline transporter (Homo sapiens, UniProt P23975); test: Displacement of [3H]nisoxetine from recombinant human norepinephrine transporter at 10 uM incubated for 120 mins by radiometric scintillation analysis relative to control; type: ADME; details: probe [3H]nisoxetine
[7] = molecular target: hERG (KCNH2) (Homo sapiens, UniProt Q12809); test: Displacement of [3H]-dofetilide from human recombinant ERG at 10 uM relative to control; details: probe [3H]-dofetilide
[8] = molecular target: 5-hydroxytryptamine receptor 2A (Homo sapiens, UniProt P28223); test: Displacement of [125I]+/-DOI from human recombinant 5-HT2A receptor at 10 uM after 60 mins by scintillation counting analysis relative to control; details: recombinant human 5-HT2A receptor, probe [125I]+/-DOI
[9] = tested on: TOV112D; test: Anticancer activity against human TOV112D cells harbouring p53 R175H mutant xenografted NCr nu/nu mouse assessed as tumor growth inhibition at 5.73 mg/kg, ip relative to control; type: functional; details: read-out: TGI
In short: (§1)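 Tumors (five per group) were grown to 50 mm³, then the compound was given ip daily. Dimensions were measured every other day, with volume = L × W² × π/6. Significance was tested by Student's t test.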

[10] = tested on: Sodium channel site 2; test: Displacement of [3H]batrachotoxinin from rat Sodium channel site 2 at 10 uM incubated for 60 mins by radiometric scintillation analysis relative to control; details: rat sodium channel site 2, probe [3H]batrachotoxinin
[11] = tested on: TOV112D; test: Growth inhibition of human TOV112D cells harbouring p53 R175H mutant incubated for 3 days by MTS assay; type: functional, cell-based; details: 72 h
[12] = Ratio of EC50 for test compound to EC50 for ZMC1 for growth inhibition of human TOV-112D cells harbouring p53 R175H mutant incubated for 3 days by MTS assay; type: functional, TOV112D; details: time 3 day
[13] = Apparent permeability in human Caco-2 cells at 5 uM measured up to 90 mins by LC-MS/MS analysis; type: ADME, cell-based
[14] = tested on: NCI-H1299; test: Cytotoxicity against p53-null human H1299 cells; type: functional, cell-based
In short: (§2)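 5000 cells/well seeded; serial compound dilutions added next day at about 50% confluence. Growth read by MTS or Calcein AM after 3 days. Three independent experiments, each in triplicate; significance by Student's t test.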

[15] = tested on: TOV112D; test: Anticancer activity against human TOV112D cells harbouring p53 R175H mutant xenografted NCr nu/nu mouse assessed as tumor growth inhibition at 5 mg/kg, ip relative to control; type: functional; details: read-out: TGI; in short: as §1
[16] = Toxicity in NCr nu/nu mouse assessed as change in body weight loss up to 30 mg/kg, ip; type: organism-based; details: in vivo
In short: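 NCr nu/nu mice, 8–12 weeks old, 5 per dose, given a single intraperitoneal injection for acute maximum tolerated dose testing. Health, behavior and body weight monitored afterward.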

[17] = tested on: MDA-MB-468; test: Anticancer activity against human MDA-MB-468 cells harbouring p53 R273H mutant xenografted NCr nu/nu mouse assessed as tumor growth inhibition at 5.73 mg/kg, ip relative to control; type: functional, organism-based
In short: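 MDA-MB-468 xenografts (6 × 10⁶ cells/site) in NCr nu/nu nude mice, five tumors per group, grown to 50 mm³, then dosed ip daily. Tumor length and width measured every other day; volume = L × W² × π/6. Growth versus control compared by Student's t test.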

[18] = tested on: NCI-H460; test: Cytotoxicity against human NCI-H460 cells harbouring p53 wild type; type: functional, cell-based; in short: as §2
[19] = Toxicity in mouse assessed as maximum tolerated dose; details: in vivo
In short: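 Acute single-dose test in NCr nu/nu nude mice aged 8–12 weeks, 5 mice per dose. One intraperitoneal injection was given, then health, behaviour and body weight were monitored.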

[20] = Stability in simulated gastric fluid assessed as parent compound remaining measured after 7 hrs at room temperature; type: ADME; details: read-out: Stabilty
In short: (§3)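 Incubation in simulated gastric fluid (pH 1–2) at room temperature (~23 °C) or 37 °C. Parent compound remaining quantified by HPLC at 220 and 254 nm, with peak identity confirmed by LC–MS.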

[21] = Stability in simulated gastric fluid assessed as parent compound remaining measured at 37 degC; type: ADME; details: simulated gi fluid; in short: as §3
[22] = Growth inhibition of human TOV112D cells harbouring p53 R175H mutant incubated for 3 days combination with 5 Gy radiation by MTS assay; type: functional, cell-based; details: TOV-112D, 72 h
In short: (§4)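 5000 cells per well seeded to reach 50% confluence the next day, then given serial dilutions of compound; line 1 cells also received 5 Gy γ-irradiation, line 2 cells also received etoposide (level not stated). Growth read by MTS or Calcein AM after 3 days (72 h). EC50 taken from dilution curve; three independent experiments, each in triplicate, Student's t test.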

[23] = Growth inhibition of human TOV112D cells harbouring p53 R175H mutant incubated for 3 days combination with etoposide by MTS assay; type: functional, cell-based; details: TOV-112D, 72 h; in short: as §4
[24] = Binding affinity to Cu(II)+ using CuSO4
[25] = Stability in simulated gastric fluid assessed as parent compound remaining measured after 6 hrs at room temperature; type: ADME; details: read-out: Stabilty; in short: as §3

Sequence of 5-hydroxytryptamine receptor 2A (P28223 whole entry): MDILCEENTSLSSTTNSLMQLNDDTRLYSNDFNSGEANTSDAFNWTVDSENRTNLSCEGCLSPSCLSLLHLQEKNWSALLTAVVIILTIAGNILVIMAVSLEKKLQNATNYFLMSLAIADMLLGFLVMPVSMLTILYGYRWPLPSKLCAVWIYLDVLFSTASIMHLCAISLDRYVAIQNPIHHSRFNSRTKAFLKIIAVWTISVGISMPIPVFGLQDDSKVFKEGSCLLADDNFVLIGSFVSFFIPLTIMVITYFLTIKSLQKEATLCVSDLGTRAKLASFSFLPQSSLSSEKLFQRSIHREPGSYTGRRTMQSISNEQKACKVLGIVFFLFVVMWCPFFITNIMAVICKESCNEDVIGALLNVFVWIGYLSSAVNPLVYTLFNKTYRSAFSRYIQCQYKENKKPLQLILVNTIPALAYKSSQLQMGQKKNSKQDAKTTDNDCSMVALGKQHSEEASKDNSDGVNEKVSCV
Sequence of Sodium-dependent noradrenaline transporter (P23975 whole entry): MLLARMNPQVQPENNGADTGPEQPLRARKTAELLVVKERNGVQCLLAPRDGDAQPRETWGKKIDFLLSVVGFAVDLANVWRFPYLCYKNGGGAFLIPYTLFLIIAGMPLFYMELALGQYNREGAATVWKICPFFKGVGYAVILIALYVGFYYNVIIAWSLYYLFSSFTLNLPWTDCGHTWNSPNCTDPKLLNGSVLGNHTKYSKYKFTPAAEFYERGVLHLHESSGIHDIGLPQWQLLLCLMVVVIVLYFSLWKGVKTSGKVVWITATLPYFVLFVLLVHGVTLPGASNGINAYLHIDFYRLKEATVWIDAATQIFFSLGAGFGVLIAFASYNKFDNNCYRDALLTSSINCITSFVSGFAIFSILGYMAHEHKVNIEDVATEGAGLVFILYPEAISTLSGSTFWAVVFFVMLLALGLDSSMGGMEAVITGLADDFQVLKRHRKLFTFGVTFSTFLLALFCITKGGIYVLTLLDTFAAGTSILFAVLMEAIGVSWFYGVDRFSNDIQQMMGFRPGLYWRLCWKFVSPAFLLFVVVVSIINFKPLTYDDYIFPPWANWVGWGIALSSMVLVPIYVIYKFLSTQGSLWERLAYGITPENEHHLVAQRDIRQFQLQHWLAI
Sequence of Mu-type opioid receptor (P35372 whole entry): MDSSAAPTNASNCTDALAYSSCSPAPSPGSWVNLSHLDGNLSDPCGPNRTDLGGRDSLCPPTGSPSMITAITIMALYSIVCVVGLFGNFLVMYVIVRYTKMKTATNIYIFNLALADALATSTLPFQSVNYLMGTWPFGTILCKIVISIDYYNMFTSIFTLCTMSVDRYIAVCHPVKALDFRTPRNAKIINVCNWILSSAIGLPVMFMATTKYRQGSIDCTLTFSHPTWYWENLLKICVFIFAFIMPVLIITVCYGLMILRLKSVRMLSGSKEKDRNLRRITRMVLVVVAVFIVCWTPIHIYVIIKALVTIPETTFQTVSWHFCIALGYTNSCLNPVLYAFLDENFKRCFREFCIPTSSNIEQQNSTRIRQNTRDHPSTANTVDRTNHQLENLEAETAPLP
Sequence of hERG (KCNH2) (Q12809 whole entry): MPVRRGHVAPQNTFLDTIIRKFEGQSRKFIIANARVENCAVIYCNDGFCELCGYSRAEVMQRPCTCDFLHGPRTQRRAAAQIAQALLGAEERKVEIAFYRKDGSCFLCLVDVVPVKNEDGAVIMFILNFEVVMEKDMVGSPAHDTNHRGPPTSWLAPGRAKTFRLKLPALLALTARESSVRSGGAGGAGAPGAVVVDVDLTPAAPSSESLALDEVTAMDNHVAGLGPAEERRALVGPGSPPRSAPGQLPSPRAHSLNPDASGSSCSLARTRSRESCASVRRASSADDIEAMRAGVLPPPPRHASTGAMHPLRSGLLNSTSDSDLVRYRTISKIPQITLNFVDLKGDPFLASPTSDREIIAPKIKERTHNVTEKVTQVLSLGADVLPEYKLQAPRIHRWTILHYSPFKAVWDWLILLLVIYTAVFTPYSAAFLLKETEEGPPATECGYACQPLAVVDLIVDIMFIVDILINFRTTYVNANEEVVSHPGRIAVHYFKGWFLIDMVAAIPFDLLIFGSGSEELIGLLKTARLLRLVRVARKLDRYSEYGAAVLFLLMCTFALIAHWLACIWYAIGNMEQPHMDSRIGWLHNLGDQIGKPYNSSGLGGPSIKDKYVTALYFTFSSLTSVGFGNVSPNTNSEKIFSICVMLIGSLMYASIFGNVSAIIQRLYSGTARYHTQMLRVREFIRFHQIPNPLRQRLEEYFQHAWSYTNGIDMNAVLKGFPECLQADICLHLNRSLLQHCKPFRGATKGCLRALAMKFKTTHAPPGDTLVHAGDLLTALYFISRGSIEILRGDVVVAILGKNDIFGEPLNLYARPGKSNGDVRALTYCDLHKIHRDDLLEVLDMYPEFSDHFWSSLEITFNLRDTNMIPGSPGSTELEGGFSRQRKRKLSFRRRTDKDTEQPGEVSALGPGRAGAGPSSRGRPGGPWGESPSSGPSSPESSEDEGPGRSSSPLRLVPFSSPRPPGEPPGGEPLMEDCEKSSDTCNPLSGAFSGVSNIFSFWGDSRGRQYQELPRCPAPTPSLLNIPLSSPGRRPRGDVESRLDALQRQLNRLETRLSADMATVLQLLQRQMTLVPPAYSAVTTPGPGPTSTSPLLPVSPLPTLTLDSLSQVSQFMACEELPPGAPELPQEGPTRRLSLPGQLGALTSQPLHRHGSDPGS

Row | Compound | Activity [2] | Kd [3] | Ratio [4] | inhibition at 2 h, 10 µM [6] | inhibition at 10 µM [7] | inhibition at 1 h, 10 µM [8] | inhibition at 1 h, 10 µM [10] | EC50 [11] | also measured
1 | C/C(=N\NC(=S)NC1CCN(c2ccccn2)CC1)c1ccccn1 | inactive | – | – | – | – | – | – | – | Kd [1]: Not Active
2 | C/C(=N\Nc1nc2ccccc2s1)c1cc(OCCO)ccn1 | inactive | 22 nM | 2.8 | – | – | – | – | – | –
3 | C/C(=N\NC(=S)N1CCC1)c1ncccc1C | inactive | – | – | – | – | – | – | – | –
4 | C/C(=N\Nc1nccn1C)c1ccccn1 | Active | 408 nM | 0.9 | 4% | 7% | 11% | 23% | 445 nM | inhibition at 2 h, 10 µM [5]: -2%; inhibition in vivo at 5.73 mg/kg [9]: 57%; Ratio EC50 [12]: 47.1
5 | C/C(=N\NC(=S)N(C)C)c1ccccn1 | Active | – | 1.3 | – | – | – | – | 1 nM | Kd ([1]; read-out: Kd): 25.6 nM; Papp at […], 5 µM [13]: 7.3 ×10⁻⁶ cm/s; Ratio EC50 [12]: 0.2
6 | C/C(=N\NC(=S)N1CCC1)c1ccccc1 | inactive | – | 0.9 | – | – | – | – | – | Kd [1]: Not Active
7 | COCCOc1ccc2nc(N/N=C(\C)c3ccccn3)sc2c1 | Active | 81 nM | 2.4 | – | – | – | – | – | Kd ([1]; read-out: Kd): 386 nM
8 | C/C(=N\Nc1nc2ccccc2o1)c1cc(OCCN(C)C)ccn1 | Active | 47 nM | 1.4 | -25% | 51% | 32% | 21% | 53 nM | inhibition at 2 h, 10 µM [5]: 0%; inhibition in vivo at 5.73 mg/kg [9]: 56%; Ratio EC50 [12]: 5.6
9 | CS/C(=N\N=C(/C)c1ccccn1)N1CCC1 | inactive | – | – | – | – | – | – | – | Kd [1]: Not Active
10 | C/C(=N\NC(=S)N1CCC1)c1cccc(C)n1 | Active | – | – | – | – | – | – | 132 nM | Kd ([1]; read-out: Kd): 48.3 nM
11 | C/C(=N\Nc1nc2ccccc2n1CCN(C)C)c1ccccn1 | Active | 61 nM | 1.6 | – | – | – | – | 42 nM | Ratio EC50 [12]: 5.2
12 | C/C(=N\Nc1nc2ccccc2s1)c1cc(OCCN(C)C)ccn1 | Active | 55 nM | 2.5 | 82% | 95% | 76% | 36% | – | inhibition at 2 h, 10 µM [5]: 48%
13 | C/C(=N\Nc1ccc2ccccc2n1)c1ccccn1 | Active | – | – | – | – | – | – | 141 nM | –
14 | O=C(O)CN(CC(=O)O)CC(=O)O [NITRILOTRIACETIC ACID] | – | – | – | – | – | – | – | – | Kd ([1]; read-out: Kd): 17 nM
15 | C/C(=N\Nc1nc2ccccc2s1)c1ccccn1 | Active | – | – | 101% | 19% | 96% | 101% | 55 nM | inhibition at 2 h, 10 µM [5]: 13%; Activity [14]: inactive; inhibition in vivo at 5 mg/kg [15]: 72%; Activity [16]: Non-Toxic; TGI [17]: inactive; Activity [18]: inactive
16 | C/C(=N\NC(=S)N1CCC1)c1cc(N(C)C)ccn1 | inactive | – | – | – | – | – | – | 8 nM | –
17 | CC(C)(C)/C(=N\NC(=S)N1CCC1)c1ccccn1 | inactive | – | 0.7 | – | – | – | – | – | Kd [1]: Not Active
18 | C/C(=N\Nc1nc2ccccc2n1C)c1ccccn1 | Active | – | – | 61% | 86% | 46% | 7% | 4 nM | inhibition at 2 h, 10 µM [5]: 48%
19 | C/C(=N\Nc1nc2ccccc2n1C)c1ncccn1 | inactive | 54 nM | 1.6 | -2% | 77% | 11% | 12% | – | inhibition at 2 h, 10 µM [5]: 41%
20 | C/C(=N\NC(=S)N1CCC1)c1ccccn1 | Active | – | – | – | – | – | – | – | MTD [19]: 5 mg/kg; Papp at […], 5 µM [13]: 4.4 ×10⁻⁶ cm/s; inhibition in vivo at 5.73 mg/kg [9]: 63%; remaining at 7 h [20]: 22%
21 | C/C(=N\Nc1nc2ccccc2n1CCN1CCOCC1)c1ccccn1 | Active | 71 nM | – | -7% | 76% | 100% | 50% | 51 nM | inhibition in vivo at 5.73 mg/kg [9]: 59%
22 | C/C(=N\Nc1nc2ccccc2n1CCN1CCCC1)c1ccccn1 | Active | 22 nM | – | 101% | 88% | 96% | 101% | – | inhibition in vivo at 5.73 mg/kg [9]: 47%
23 | C/C(=N\Nc1nc2ccccc2o1)c1ccccn1 | Active | – | – | 21% | 21% | – | 12% | 6 nM | inhibition at 2 h, 10 µM [5]: 2%; Activity [14]: inactive; Activity [18]: inactive
24 | C/C(=N\Nc1nc2ccccc2s1)c1cc(OCCN2CCN(C)CC2)ccn1 | inactive | 20 nM | 0.9 | – | – | – | – | – | –
25 | C/C(=N\Nc1nc2ccccc2s1)c1ncccn1 | inactive | 79 nM | 1.2 | 84% | -2% | 3% | 2% | – | inhibition at 2 h, 10 µM [5]: 4%
26 | C/C(=N\Nc1nc2ccccc2s1)c1cc(N(C)C)ccn1 | Active | – | – | – | – | – | – | 48 nM | –
27 | C/C(=N\NC(=O)N1CCC1)c1ccccn1 | inactive | – | – | – | – | – | – | > 10000 nM | –
28 | COC/C(=N\Nc1nc2ccccc2s1)c1ccccn1 | Active | 197 nM | 0.9 | – | – | – | – | – | –
29 | C/C(=N\NC(=S)N1CCC1)c1cnccn1 | Active | – | 2 | – | – | – | – | – | Kd ([1]; read-out: Kd): 99.4 nM; Ratio EC50 [12]: 4.5
30 | C/C(=N\Nc1nc2ccccc2n1CCN1CCC(F)(F)C1)c1ccccn1 | Active | 26 nM | – | -1% | 101% | 92% | – | 151 nM | Stabilty [21]: > 82%; EC50 [22]: 180 nM; EC50 [23]: 120 nM; Kd [24]: 0.001 pM; remaining at 6 h [25]: > 92%
